A short description of assay [1]: yeast TOR pathway RPL19A-GFP modulators, primary screen, cell-based, S. cerevisiae, multiplex flow cytometry (AID 1862; in the data active = percent of DMSO control GFP below about 86%;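 also: lower values mimic rapamycin by blocking the RPL19A rise seen in DMSO cells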). To be noted: S. cerevisiae RPL19A-GFP strain, flow cytometry fluorescence, 3 h; at 10 µM; stronger effect = lower value. In general terms: In flow cytometry, cells or beads pass a laser one at a time.
Assay [2] in a line: modulators of MEP2-GFP levels in yeast, primary screen, S. cerevisiae, multiplex flow cytometry (AID 1867;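 active = GFP response, as percent of the DMSO control, above the screen-wide mean plus 3 SD, about 139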;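 also: median GFP channel fluorescence of barcode-gated MEP2-GFP cells measured by flow cytometry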). To be noted: S. cerevisiae MEP2-GFP strain, 3 h, at 10 µM, stronger effect = higher value, 100% means same as DMSO wells.
Assay [3] can be described thus: modulators of CIT2-GFP expression in yeast, primary screen, S. cerevisiae, GFP fusion, multiplex flow cytometry (AID 1870;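 active = percent response above a set limit, the screen-wide mean plus 3 SD, cut at about 130% in these data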;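 also: barcoded CIT2-GFP strain pooled with four other GFP strains with rapamycin as positive control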). To be noted: 3 h, at 10 µM, stronger effect = higher value.
The nature of assay [4]: modulators of LAP4-GFP expression in yeast, primary screen, S. cerevisiae, multiplex flow cytometry (AID 1873;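 active = GFP signal, as percent of the solvent control, above the screen mean plus 3 SD, about 149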). To be noted: 3 h, at 10 µM, stronger effect = higher value.
Assay [5] in a line: modulators of AGP1-GFP expression in yeast TOR pathway, primary screen, cell-based, multiplex flow cytometry, S. cerevisiae (AID 1887;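 active = GFP signal above the screen-wide mean plus 3 SD, that is over about 124.5% of the solvent control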;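 also: AGP1-GFP fusion strain of S. cerevisiae within a five-strain barcoded multiplex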). To be noted: 3 h, at 10 µM, stronger effect = higher value.
Assay [6] in a line: RPL19A-GFP modulators, yeast TOR pathway, confirmation, cell-based, S. cerevisiae, flow cytometry, cherry picks, mother/daughter gates (AID 2270;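 active = GFP response below 50% of the DMSO control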). To be noted: S. cerevisiae RPL19A-GFP strain, 3 h, at 10 µM, stronger effect = lower value, 100 = same GFP as DMSO wells.
A short description of assay [7]: LAP4-GFP expression modulators in yeast, confirmation, cell-based, cherry picks, flow cytometry, mother/daughter gates (AID 2271;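 active = GFP response above 150% of the DMSO control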;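 also: ratio of sample to DMSO plate mean so 100% equals DMSO level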). To be noted: S. cerevisiae LAP4-GFP strain, 3 h, at 10 µM, stronger effect = higher value, 100 means same as DMSO control. An outline of the steps: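 Material – Alexa Fluor 633-labelled Saccharomyces cerevisiae GFP-fusion strain, single-plex · Incubation – compound exposure 3 h at 30 °C, end-over-end rotation · Measured by – GFP by flow cytometry · Measure – median GFP fluorescence as percent of plate-mean DMSO wells · Control set – positive rapamycin (400 ng/mL), negative DMSO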

Assay [8] can be described thus: modulators of MEP2-GFP levels in yeast, confirmation, S. cerevisiae, flow cytometry GFP, cherry picks (AID 2272;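 active = GFP response above 150% of the DMSO control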;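 also: ratio of well signal to plate DMSO mean so 100% equals DMSO level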). To be noted: S. cerevisiae MEP2-GFP strain, 3 h, at 10 µM, stronger effect = higher value.
Assay [9] is described as follows: modulators of CIT2-GFP expression in yeast, confirmation, S. cerevisiae, GFP fusion, cherry picks, mother/daughter gates (AID 2274;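 active = GFP response above 150% of the DMSO level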). To be noted: S. cerevisiae CIT2-GFP strain, flow cytometry, 3 h, at 10 µM, stronger effect = higher value.
Assay [10] can be described thus: inhibitors of CD8+ T cell-vesicle binding, pilot screen, LFA-1/ICAM-1 modulator project, MLPCN validation set, flow cytometry (AID 2523).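 As to vesicle binding response: mean PE anti-B7-1 fluorescence of CD8+ cells relative to row control; 100% = QL9-loaded vesicles with DMSO vehicle in the same plate row.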 To be noted: 2C mouse CD8+ T cells, at 7 µM, stronger effect = lower value; double positive events: measured here: CD8+/vesicle+ event percentage.
[11] abbreviates: measured here: daughter cell gate.
Where [12] appears, read: measured here: mother cell gate.
The mark [13] stands for this setting: measured here: daughter cell gate response.
The mark [14] stands for this setting: measured here: mother cell gate response.

Inconclusive results are not listed. Active and inactive are the calls of the source.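 The calls were made as follows, unless noted: active = response below a set limit, under 55% cells CD8-positive and vesicle-bound, and CD8 cells' 90th-percentile brightness under 279; inactive = the rest.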

Regarding `CN(C)CCN(Cc1ccccc1)c1ccccn1`, in assay [1], the percent of DMSO control GFP was 94.8% (inactive). Moreover, the GFP response vs DMSO in assay [2] is 140% (active); in assay [4], 85.3% (inactive); in assay [6], 96.8% (inactive); in [6] (setting [11]), 98.1%; in assay [6] (setting [12]), 97.9%; in [8] it was 100% (inactive). The percent response of DMSO control in assay [3] was 97.9% (inactive). Besides, the GFP response, % of DMSO is 93.3% (inactive) in [5], 98.3% (inactive) in assay [9], 99.1% in assay [9] (setting [11]) and 98.5% in assay [9] (setting [12]). For the same molecule, the GFP response relative to DMSO in assay [7] is 101% (inactive); in [7] (setting [13]), 99.2%; in [7] (setting [14]), 99.3%. In assay [10], this molecule gave a double positive events of 62.3%. In addition, in [10], the vesicle binding response was 269% (inactive).
As for `O=c1cc(-c2ccccc2)oc2cc(OCc3ccccc3)cc(O)c12`, in assay [1], the percent of DMSO control GFP was 91.7% (inactive). Besides, the GFP response vs DMSO was 140% (active) in assay [2]; 84.2% (inactive) in assay [4]; 98.2% (inactive) in assay [6]; 98.6% in assay [6] (setting [11]); 98.7% in assay [6] (setting [12]); 100% (inactive) in assay [8]. Besides, the percent response of DMSO control in assay [3] is 108% (inactive). The GFP response, % of DMSO in assay [5] was 85.9% (inactive); in assay [9], 104% (inactive); in [9] (setting [11]), 105%; in [9] (setting [12]), 103%. In addition, the GFP response relative to DMSO was 99.2% (inactive) in assay [7], 97.6% in assay [7] (setting [13]) and 99.3% in [7] (setting [14]). Moreover, in [10], the double positive events amounted to 62.5%. Moreover, the vesicle binding response in assay [10] is 139% (inactive).
Regarding `COc1cc(/C=C/C(=O)CC(=O)/C=C/c2ccc(O)c(OC)c2)ccc1O`, in assay [1], the percent of DMSO control GFP is 117% (inactive). In addition, the GFP response vs DMSO in [2] was 114% (inactive); in [4], 114% (inactive); in assay [6], 105% (inactive); in [8], 111% (inactive). In addition, the percent response of DMSO control in assay [3] was 135% (active). Besides, the GFP response, % of DMSO is 95.1% (inactive) in [5] and 111% (inactive) in assay [9]. In [7], the GFP response relative to DMSO is 93.8% (inactive). In addition, the double positive events in assay [10] was determined as 61.2%. Moreover, the vesicle binding response in assay [10] was 39.9% (inactive).
As to `O=[N+]([O-])c1ccc(O)c2ncccc12`, the percent of DMSO control GFP in assay [1] was 99.7% (inactive). In addition, the GFP response vs DMSO in assay [2] was 122% (inactive); in [4], 375% (active); in assay [6], 104% (inactive); in assay [6] (setting [11]), 99.8%; in assay [6] (setting [12]), 99.2%; in [8], 120% (inactive). Also, the percent response of DMSO control in assay [3] is 81.5% (inactive). The GFP response, % of DMSO is 152% (active) in assay [5], 138% (inactive) in assay [9], 121% in [9] (setting [11]) and 126% in assay [9] (setting [12]). In addition, the figures for the GFP response relative to DMSO in assay [7] and in [7] (setting [14]) were 274% (active) and 245%, respectively. In assay [10], this molecule registered a double positive events of 59.9%. In addition, in assay [10], the vesicle binding response was 159% (inactive).
For `CC(=O)c1ccc(CCCCCCCCCC(=O)O)s1`, in assay [1], the percent of DMSO control GFP was 98.6% (inactive). For the same molecule, the GFP response vs DMSO in [2] is 97.4% (inactive); in assay [4] it was 174% (active); in [6], 99% (inactive); in assay [6] (setting [11]), 96.7%; in assay [6] (setting [12]), 98.5%; in assay [8] it was 100% (inactive). Moreover, the percent response of DMSO control in assay [3] was 66.4% (inactive). Also, the GFP response, % of DMSO in assay [5] is 86.2% (inactive); in [9] it was 99.1% (inactive); in assay [9] (setting [11]), 93.2%; in [9] (setting [12]) it was 101%. Also, the GFP response relative to DMSO is 108% (inactive) in assay [7], 111% in [7] (setting [13]) and 113% in [7] (setting [14]). Also, in assay [10], the double positive events came out at 60%. The vesicle binding response in assay [10] is 207% (inactive).
With `C[C@H]1C[C@@H]2[C@H]([C@@H](O)C[C@@]3(C)[C@H]2CC[C@]3(O)C(=O)CO)[C@@]2(C)C=CC(=O)C=C12`, in assay [1], the percent of DMSO control GFP is 85.8% (active). Besides, the GFP response vs DMSO is 145% (active) in [2]; 80.3% (inactive) in [4]; 96.6% (inactive) in assay [6]; 96.6% in assay [6] (setting [11]); 96.6% in [6] (setting [12]); 105% (inactive) in assay [8]. Further, the percent response of DMSO control in assay [3] is 93.9% (inactive). The GFP response, % of DMSO in [5] was 83.6% (inactive); in assay [9], 99.7% (inactive); in assay [9] (setting [11]), 99.1%; in assay [9] (setting [12]) it was 98.5%. Besides, the GFP response relative to DMSO in assay [7] was 103% (inactive); in [7] (setting [13]) it was 102%; in assay [7] (setting [14]), 99.3%. Besides, the double positive events in assay [10] worked out at 77.3%. Besides, the vesicle binding response in [10] is 227% (inactive).

The values are drawn from PubChem BioAssay.
